Measurements: the M2OR odorant receptor database
Where a chain is given by its changes, count along the chain named.

What was measured:
Conditions in all cases: stereoisomer not certain
[1] = biological target: T1, OR6C65 (Homo sapiens) (UniProt A6NJZ3)
T1 sequence (whole entry): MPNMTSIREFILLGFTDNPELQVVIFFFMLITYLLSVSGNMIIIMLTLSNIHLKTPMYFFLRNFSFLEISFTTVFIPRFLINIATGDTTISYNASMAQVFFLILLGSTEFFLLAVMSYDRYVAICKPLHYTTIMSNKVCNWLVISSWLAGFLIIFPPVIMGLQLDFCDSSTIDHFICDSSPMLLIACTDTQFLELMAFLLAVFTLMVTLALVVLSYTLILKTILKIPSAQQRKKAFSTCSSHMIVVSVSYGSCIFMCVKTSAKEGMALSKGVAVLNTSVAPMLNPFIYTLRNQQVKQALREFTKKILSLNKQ
Procedure, shortened: (§1)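 Each receptor–molecule pair is labelled responsive or non-responsive (inactive) according to whether the original authors judged the measured signal statistically different from baseline. The data were taken from the main text and supplementary material of published papers and checked for typos and inconsistencies. Assay methods differed by source, with transient luciferase assays in mammalian cell lines being common.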

[2] = biological target: T2, OR6C68 (Homo sapiens) (UniProt A6NDL8)
T2 sequence (whole entry): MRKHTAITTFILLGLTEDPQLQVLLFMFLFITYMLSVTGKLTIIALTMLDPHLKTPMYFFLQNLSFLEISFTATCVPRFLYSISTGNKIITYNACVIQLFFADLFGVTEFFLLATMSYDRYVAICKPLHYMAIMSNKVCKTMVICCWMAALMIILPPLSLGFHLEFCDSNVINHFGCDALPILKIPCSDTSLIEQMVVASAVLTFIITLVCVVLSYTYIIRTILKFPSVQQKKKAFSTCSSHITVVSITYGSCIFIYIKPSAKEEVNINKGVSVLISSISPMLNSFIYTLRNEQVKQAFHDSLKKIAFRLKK
Procedure, shortened: as §1

[3] = biological target: T3, OR6C70 (Homo sapiens) (UniProt A6NIJ9)
T3 sequence (whole entry): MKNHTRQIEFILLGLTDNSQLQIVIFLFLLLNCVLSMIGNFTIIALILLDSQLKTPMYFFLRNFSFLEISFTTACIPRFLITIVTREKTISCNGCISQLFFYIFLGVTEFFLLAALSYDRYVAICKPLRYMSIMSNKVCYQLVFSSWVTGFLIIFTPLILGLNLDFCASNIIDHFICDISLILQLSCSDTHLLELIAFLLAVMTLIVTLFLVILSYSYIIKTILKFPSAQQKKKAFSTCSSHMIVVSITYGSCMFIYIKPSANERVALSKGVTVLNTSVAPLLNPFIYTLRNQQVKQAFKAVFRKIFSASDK
Procedure, shortened: as §1

[4] = biological target: T4, OR6C74 (Homo sapiens) (UniProt A6NCV1)
T4 sequence (whole entry): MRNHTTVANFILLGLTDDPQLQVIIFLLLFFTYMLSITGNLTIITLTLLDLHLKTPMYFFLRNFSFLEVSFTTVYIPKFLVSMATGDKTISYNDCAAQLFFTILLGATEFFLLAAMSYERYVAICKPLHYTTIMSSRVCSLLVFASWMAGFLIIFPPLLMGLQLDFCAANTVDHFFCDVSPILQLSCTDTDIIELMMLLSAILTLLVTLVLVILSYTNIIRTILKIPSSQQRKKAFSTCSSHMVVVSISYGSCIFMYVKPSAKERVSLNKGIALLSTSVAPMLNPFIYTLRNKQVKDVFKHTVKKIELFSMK
Procedure, shortened: as §1

[5] = biological target: T5, OR6C75 (Homo sapiens) (UniProt A6NL08)
T5 sequence (whole entry): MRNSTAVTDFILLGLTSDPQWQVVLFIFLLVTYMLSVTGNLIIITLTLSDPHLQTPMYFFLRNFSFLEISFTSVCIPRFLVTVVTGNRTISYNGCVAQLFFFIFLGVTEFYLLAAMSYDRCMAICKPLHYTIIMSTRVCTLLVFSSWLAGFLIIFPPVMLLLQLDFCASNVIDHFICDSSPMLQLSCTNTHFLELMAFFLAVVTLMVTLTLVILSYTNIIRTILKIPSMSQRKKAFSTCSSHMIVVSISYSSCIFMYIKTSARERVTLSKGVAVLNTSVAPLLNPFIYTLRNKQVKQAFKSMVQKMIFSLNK
Procedure, shortened: as §1

[6] = biological target: T6, OR6C76 (Homo sapiens) (UniProt A6NM76)
T6 sequence (whole entry): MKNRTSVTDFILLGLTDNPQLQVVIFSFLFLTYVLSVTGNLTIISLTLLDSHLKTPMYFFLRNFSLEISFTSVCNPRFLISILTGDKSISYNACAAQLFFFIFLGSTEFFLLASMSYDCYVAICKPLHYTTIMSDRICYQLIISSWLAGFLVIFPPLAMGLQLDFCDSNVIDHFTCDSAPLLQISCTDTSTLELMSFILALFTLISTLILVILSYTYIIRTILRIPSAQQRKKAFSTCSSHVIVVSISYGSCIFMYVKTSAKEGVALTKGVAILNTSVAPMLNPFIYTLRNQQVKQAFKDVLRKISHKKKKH
Procedure, shortened: as §1

[7] = biological target: T7, OR6F1 (Homo sapiens) (UniProt Q8NGZ6)
T7 sequence (whole entry): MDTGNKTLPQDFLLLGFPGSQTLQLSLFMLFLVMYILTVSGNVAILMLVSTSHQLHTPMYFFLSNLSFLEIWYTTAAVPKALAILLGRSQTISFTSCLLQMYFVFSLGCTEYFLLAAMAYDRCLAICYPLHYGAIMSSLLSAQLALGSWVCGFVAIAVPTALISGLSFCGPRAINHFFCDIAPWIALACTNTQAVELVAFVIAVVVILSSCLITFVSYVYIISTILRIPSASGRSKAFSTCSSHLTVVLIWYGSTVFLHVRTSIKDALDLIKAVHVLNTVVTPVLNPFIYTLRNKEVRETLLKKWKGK
Procedure, shortened: as §1

[8] = biological target: T8, OR6J1 (Homo sapiens) (UniProt Q8NGC5)
T8 sequence (whole entry): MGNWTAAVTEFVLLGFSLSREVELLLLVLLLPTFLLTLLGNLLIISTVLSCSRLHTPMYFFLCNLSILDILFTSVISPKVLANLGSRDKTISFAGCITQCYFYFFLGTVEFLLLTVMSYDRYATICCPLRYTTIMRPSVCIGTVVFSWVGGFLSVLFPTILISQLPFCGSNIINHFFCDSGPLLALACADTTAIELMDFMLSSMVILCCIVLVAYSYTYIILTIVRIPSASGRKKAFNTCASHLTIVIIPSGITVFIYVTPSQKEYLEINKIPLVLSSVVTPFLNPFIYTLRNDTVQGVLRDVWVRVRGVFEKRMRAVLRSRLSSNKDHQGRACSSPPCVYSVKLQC
Procedure, shortened: as §1

[9] = biological target: T9, OR6K2 (Homo sapiens) (UniProt Q8NGY2)
T9 sequence (whole entry): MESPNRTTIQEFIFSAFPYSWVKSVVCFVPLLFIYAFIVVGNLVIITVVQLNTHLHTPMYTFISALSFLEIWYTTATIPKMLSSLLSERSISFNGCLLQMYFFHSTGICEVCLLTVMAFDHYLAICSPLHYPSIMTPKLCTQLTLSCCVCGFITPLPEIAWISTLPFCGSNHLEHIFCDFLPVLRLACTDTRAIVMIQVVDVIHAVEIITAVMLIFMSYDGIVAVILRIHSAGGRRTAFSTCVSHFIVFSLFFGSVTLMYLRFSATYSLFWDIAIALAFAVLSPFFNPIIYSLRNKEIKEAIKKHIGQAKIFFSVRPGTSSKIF
Procedure, shortened: as §1

[10] = biological target: T10, OR6K3 (Homo sapiens) (UniProt Q8NGY3)
T10 sequence (whole entry): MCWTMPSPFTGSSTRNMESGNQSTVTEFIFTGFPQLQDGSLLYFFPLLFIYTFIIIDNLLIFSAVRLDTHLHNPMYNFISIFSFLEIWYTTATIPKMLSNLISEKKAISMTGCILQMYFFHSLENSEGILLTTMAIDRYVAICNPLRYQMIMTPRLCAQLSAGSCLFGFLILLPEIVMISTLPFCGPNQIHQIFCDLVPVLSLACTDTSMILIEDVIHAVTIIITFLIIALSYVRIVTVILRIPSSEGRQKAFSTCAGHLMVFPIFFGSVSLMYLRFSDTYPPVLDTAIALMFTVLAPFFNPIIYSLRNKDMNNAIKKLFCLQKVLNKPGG
Procedure, shortened: as §1

[11] = biological target: T11, OR6K6 (Homo sapiens) (UniProt Q8NGW6)
T11 sequence (whole entry): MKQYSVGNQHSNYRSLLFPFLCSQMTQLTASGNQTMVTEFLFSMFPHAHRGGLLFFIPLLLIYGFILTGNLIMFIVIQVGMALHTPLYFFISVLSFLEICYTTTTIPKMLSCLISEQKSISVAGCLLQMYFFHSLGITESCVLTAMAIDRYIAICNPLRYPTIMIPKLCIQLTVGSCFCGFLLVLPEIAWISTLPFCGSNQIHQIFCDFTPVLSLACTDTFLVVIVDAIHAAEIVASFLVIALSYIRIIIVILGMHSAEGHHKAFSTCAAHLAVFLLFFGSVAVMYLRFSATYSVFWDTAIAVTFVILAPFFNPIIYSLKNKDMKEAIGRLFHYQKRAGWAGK
Procedure, shortened: as §1

[12] = biological target: T12, OR6M1 (Homo sapiens) (UniProt Q8NGM8)
T12 sequence (whole entry): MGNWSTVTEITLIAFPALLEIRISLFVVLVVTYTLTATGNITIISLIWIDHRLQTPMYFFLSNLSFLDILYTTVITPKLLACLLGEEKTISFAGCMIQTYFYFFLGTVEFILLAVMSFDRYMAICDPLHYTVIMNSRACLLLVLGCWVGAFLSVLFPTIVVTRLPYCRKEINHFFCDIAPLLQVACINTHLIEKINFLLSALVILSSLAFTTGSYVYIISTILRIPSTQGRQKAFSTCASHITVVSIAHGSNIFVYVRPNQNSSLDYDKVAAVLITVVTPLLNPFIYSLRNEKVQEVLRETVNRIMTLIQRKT
Procedure, shortened: as §1

[13] = biological target: T13, OR6N1 (Homo sapiens) (UniProt Q8NGY5)
T13 sequence (whole entry): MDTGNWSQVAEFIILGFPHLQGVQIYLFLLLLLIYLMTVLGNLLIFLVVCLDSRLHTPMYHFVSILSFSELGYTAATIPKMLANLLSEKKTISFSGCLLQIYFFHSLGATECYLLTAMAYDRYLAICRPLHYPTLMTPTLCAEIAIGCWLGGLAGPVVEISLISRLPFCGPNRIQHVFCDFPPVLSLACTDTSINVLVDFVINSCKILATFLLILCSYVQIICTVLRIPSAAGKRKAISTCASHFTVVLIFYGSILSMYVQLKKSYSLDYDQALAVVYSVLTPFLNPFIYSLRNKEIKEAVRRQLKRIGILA
Procedure, shortened: as §1

[14] = biological target: T14, OR6N2 (Homo sapiens) (UniProt Q8NGY6)
T14 sequence (whole entry): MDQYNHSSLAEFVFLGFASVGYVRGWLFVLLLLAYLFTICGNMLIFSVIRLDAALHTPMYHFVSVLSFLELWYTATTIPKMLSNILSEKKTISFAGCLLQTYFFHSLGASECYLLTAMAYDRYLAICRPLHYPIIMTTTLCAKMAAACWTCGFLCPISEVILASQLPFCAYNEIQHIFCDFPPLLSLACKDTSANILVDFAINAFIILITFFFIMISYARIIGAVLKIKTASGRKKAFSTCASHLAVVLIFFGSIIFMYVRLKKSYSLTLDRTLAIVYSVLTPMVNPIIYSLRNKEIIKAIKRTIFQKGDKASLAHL
Procedure, shortened: as §1

[15] = biological target: T15, OR6P1 (Homo sapiens) (UniProt Q8NGX9)
T15 sequence (whole entry): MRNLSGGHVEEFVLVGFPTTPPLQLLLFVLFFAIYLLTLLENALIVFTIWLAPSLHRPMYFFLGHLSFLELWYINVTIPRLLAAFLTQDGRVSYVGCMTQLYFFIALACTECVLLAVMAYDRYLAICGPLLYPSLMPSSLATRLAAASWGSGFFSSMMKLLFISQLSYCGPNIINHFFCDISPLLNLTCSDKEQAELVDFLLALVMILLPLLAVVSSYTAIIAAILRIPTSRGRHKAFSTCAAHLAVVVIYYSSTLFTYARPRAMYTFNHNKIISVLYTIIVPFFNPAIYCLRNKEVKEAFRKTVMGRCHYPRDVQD
Procedure, shortened: as §1

[16] = biological target: T16, OR6Q1 (Homo sapiens) (UniProt Q8NGQ2)
T16 sequence (whole entry): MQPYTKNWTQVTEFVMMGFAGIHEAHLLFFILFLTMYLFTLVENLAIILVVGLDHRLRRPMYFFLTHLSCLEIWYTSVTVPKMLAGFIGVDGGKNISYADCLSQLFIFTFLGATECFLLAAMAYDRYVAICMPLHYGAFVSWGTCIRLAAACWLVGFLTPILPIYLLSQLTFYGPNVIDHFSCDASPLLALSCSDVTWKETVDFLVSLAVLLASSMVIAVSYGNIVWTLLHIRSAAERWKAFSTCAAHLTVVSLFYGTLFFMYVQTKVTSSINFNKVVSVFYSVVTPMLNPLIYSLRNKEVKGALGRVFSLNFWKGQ
Procedure, shortened: as §1

[17] = biological target: T17, OR6J1 (Homo sapiens) (UniProt Q8NGC5); remark: listed apart in the source
T17 sequence (whole entry): T8 sequence (whole entry) with P250S
Procedure, shortened: as §1

[18] = tested on: T18, OR6K3
T18 sequence (whole entry): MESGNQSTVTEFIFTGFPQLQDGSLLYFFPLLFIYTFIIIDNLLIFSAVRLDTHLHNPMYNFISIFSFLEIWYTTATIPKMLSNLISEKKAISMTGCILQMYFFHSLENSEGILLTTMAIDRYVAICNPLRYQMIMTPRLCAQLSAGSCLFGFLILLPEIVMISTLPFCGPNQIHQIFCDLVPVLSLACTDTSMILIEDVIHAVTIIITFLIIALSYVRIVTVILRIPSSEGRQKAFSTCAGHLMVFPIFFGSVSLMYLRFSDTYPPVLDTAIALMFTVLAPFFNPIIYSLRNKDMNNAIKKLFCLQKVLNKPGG
Procedure, shortened: as §1

[19] = tested on: T19, OR6M1 R224C
T19 sequence (whole entry): T12 sequence (whole entry) with R224C
Procedure, shortened: as §1

[20] = tested on: T20, OR6M1 T276K
T20 sequence (whole entry): T12 sequence (whole entry) with T276K
Procedure, shortened: as §1

Measured: odorant receptor agonist call;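 also: active if original authors judged signal statistically different from baseline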

CCCCCC(=O)C(C)C(C)=O (centres undefined)
not listed: [17] | [18] | [19] | [20]
inactive: all other assays above

CC1=C(O)C(=O)OC1C (centres undefined)
not listed: [8] | [10]
inactive: all other assays above
